Env fusion inh: HIV envelope-mediated fusion inhibition; 360,000 tested, 1.1% active; HeLa-JRFL Env/CEM21 cell fusion, luciferase; inhibition, % at 12.3 µM;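 active = mean replicate inhibition score of at least 50 and every replicate individually at or above 50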;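 note: 0% = plate neutral controls and 100% = maraviroc near 300 nM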
dFosB act-1: enhances mouse delta FosB homodimer DNA binding. P13346. purified delta FosB, TAMRA-CDK5 oligo fluorescence polarization; percent of positive-control signal above neutral wells. activation, % at 25 µM. 340,000 tested, 0.99% active. AID 493131;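 active = mean activation above about 17%, with every replicate also reaching it, limit read from the data, passing the limit was not always enough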
Target sequence (P13346 whole entry, looked up): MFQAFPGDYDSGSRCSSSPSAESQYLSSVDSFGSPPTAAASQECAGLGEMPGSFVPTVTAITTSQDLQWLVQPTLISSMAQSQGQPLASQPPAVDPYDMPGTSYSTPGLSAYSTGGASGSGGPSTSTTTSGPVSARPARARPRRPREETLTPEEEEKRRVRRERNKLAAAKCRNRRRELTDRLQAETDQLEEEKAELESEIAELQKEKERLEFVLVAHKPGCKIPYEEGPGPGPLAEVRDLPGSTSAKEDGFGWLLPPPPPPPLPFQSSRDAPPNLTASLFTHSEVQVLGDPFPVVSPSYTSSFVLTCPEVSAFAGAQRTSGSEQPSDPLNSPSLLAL
INS-1E GSIS act: primary screen for activators of insulin secretion dependent on glucose, INS-1E cells, GLuc reporter luminescence; INS-1E GLuc reporter insulin secretion, 2-3 h; activation, % at 16.6 µM; 370,000 tested, 0.61% active;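 active = lowest replicate activation of at least 40%, so every replicate reaches that level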;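 note: 0% = median of neutral control wells and 100% = median of IBMX positive control wells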
Cneo AK release: Cryptococcus neoformans lysis via adenylate kinase release | C. neoformans lysis, adenylate kinase release luminescence, 4 h; normalised: neutral wells 0, clomiphene wells 100 | lysis activity, % at 15 µM | 360,000 tested, 0.2% active | AID 651654;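 active = mean lysis activity across replicates of at least 80%, whatever share of replicates individually reach that level; inactive = mean lysis activity below 80%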
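Material – log-phase Cryptococcus neoformans yeast cells · Input – 5 × 10^6 yeast cells/mL · Medium – fresh YPD growth medium · Doses – single compound concentration per well · Timing – static 4 h at 37 °C with compound, 1 h detection · Detection – adenylate kinase release luminescence · Read-out – signal increase indicating cell lysis · Control set – Clomiphene as positive lysis control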
CDK5 inh: inhibitors of human CDK5/p35 kinase | inhibition, % at 10 µM | 330,000 tested, 0.01% active | Recombinant CDK5/p35, ADP-Glo luminescence, 60 min;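 active = highest replicate inhibition of at least 50% and at least 75% of replicates reaching 50%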;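 note: plate controls were DMSO neutral control for no effect and GW8510 at 10 µM for full effect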
PAX8 reporter: inhibitors of PAX8 transcriptional activity in RMG-I cells | 360,000 tested, 1.2% active | inhibition, % at 12.6 µM | RMG-I TPO-luciferase reporter, SteadyGlo, 24 h;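 active = mean replicate inhibition at least 60% with every replicate also reaching 60%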;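 note: luciferase light reporting Pax8 driven TPO promoter activity; plate controls were median of neutral control wells for no effect and mitoxantrone controls for full effect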
dFosB act-2: delta FosB (mouse) homodimer activation; shares compounds with dFosB act-1; purified delta FosB, TAMRA-CDK5 oligo fluorescence polarization; normalised: neutral wells 0, positive control 100; activation, % at 24.9 µM; 2,400 tested, under 10 active;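 active = highest replicate activation at or above 34% and every replicate reaching that threshold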;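 note: higher polarization means more probe DNA bound by delta FosB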
* = called active by the depositor; u = inconclusive; x = no result given; [ ] = dose if it differs, or a comment. Hits are enriched below; roughly 2.9% of the tested compounds scored in any of these assays.

SMILES | Env fusion inh | dFosB act-1 | INS-1E GSIS act | Cneo AK release | CDK5 inh | PAX8 reporter | dFosB act-2
COc1ccc(NC(=O)Cn2nnc(C(=O)NCc3ccc4c(c3)OCO4)c2N)cc1 | -3 | 7 | 1 | x | 0 | -1 | x
CNC[C@@H]1Oc2ccc(NC(=O)NC(C)C)cc2CC(=O)N([C@H](C)CO)C[C@@H]1C | x | x | 5 | -1 | x | 14 | x
O=C(Cn1ncc2c([nH]c3ccccc32)c1=O)NCCc1ccccc1 | -2 | 44* | 6 | 2 | 3 | 24 | -1
COc1ccc(S(=O)(=O)N(C)C[C@H]2Oc3ccc(NC(=O)Nc4ccccc4)cc3C(=O)N([C@H](C)CO)C[C@H]2C)cc1 | 8[16.7 µM] | x | -13 | 0 | x | x | x
O=C(Cc1cn(Cc2ccccc2)c2ccccc12)Nc1ccc(Nc2cccnc2)c(Br)c1 | -11 | x | -29 | x | x | 2 | x
COc1ccc(C(=O)Nc2nc3cc(OC)c(OC)cc3c(=O)[nH]2)cc1 | -100 | 25* | x | -1 | 0 | -8 | 0
Cc1oc2cc(O)ccc2c(=O)c1Oc1ccc(F)cc1 | 4 | 19* | 4 | 1 | -1 | 4 | 3
COc1cc2c(=O)n(Cc3ccccc3)c(=O)n(CC(=O)NCc3ccco3)c2cc1OC | x | 31* | 18 | 1 | -1 | x | 5
COCCN(C(=O)COC(=O)/C=C/c1ccc(SC)cc1)c1c(N)n(Cc2ccccc2)c(=O)[nH]c1=O | 1 | 21* | x | 0 | 1 | 2 | 1
CCOc1ccc(CCN2C(=S)N([C@@H](Cc3ccc(O)cc3)CN3CCCC3CN3C(=S)NC[C@@H]3Cc3ccc(O)cc3)C[C@@H]2CC(C)C)cc1 (stereo not given in full) | -91 | 88* | x | 5 | -1 | 54 | 3
C[C@@H]1CCCCO[C@H](CN(C)C)[C@@H](C)CN([C@@H](C)CO)C(=O)c2cc(NS(=O)(=O)c3ccc(Cl)cc3)ccc2O1 | -14[16.7 µM] | x | 1 | 4 | x | 15 | x
Cc1ccccc1S(=O)(=O)N1C[C@@H](O)COC[C@@H]2O[C@H](CC(=O)O)CC[C@H]21 | -6[16.7 µM] | x | 2 | -3 | x | -2 | x
CCc1cc2ccc(OC)cc2nc1SCC(=O)Nc1cc(C)on1 | x | 111* | 48* | -2 | 1 | x | 0
O=C(O)C[C@@H]1C=C[C@H](NC(=O)Nc2cc(F)ccc2F)[C@H](CO)O1 | -12[16.7 µM] | x | 5 | -4 | x | -6 | x
CO[C@H]1CN(C)C(=O)c2cc(NS(=O)(=O)c3ccc(-c4ccccc4)cc3)ccc2OC[C@@H](C)NC[C@@H]1C | 10[16.7 µM] | x | -7 | -3 | x | x | x
Cc1cc(NC(=O)CCC(=O)N(Cc2ccco2)C2(C(=O)NC3CCCC3)CCC(C)CC2)no1 (stereo not given) | 7 | -8 | -14 | 1 | 0 | 6 | x
COc1ccc2c3c(n(C)c2c1)[C@H](CO)N(C(=O)CN1CCOCC1)CC31CN(C)C1 | x | x | 16 | x | x | x | x
C[C@@H]1CN([C@@H](C)CO)C(=O)c2cc(NS(C)(=O)=O)ccc2O[C@@H](C)CCCCO[C@H]1CN(C)C(=O)CCC(F)(F)F | 2[16.7 µM] | x | 11 | -7 | x | 0 | x
O=C(NC1CCC1)[C@@H]1[C@@H](CO)[C@@H]2Cn3c(cccc3=O)[C@H]1N2CC1CCCCC1 | x | x | 14 | 37 | x | x | x
Cc1c(C(=O)C(=O)NCCC2=CCCCC2)c2ccccc2n1C | -12 | -13 | x | x | 4 | -26 | x
COc1ccc(NC(=O)Cn2ncn3nc(-c4ccc(OC)cc4)cc3c2=O)cc1 | -14 | 63* | 6 | 4 | -3 | -6 | -1
COc1ccc(-n2nc(C(=O)NCC(=O)NCc3cccc(F)c3)c3ccccc3c2=O)cc1Cl | 3 | 26* | 2 | 1 | 1 | 19 | 4
CC=Cc1ccc2n(c1=O)C[C@H]1[C@H](CO)[C@@H](C(=O)NC3CCC3)N(CCC)[C@@H]21 (mixture of isomers) | x | x | -2 | x | x | x | x
CC[C@@H]1C/C=C\C[C@@H](c2ccccc2)NC(=O)CCC(=O)N1 | x | x | 7 | x | x | x | x
Cc1ccnc(NC(=O)c2ccc(Cl)cc2Cl)n1 | 18 | x | 13 | x | x | 3 | x
SMILES | Env fusion inh | dFosB act-1 | INS-1E GSIS act | Cneo AK release | CDK5 inh | PAX8 reporter | dFosB act-2
Cc1ccc(OCC(=O)Nc2ccc(-c3nc4ncccc4o3)cc2)c(C)c1 | x | 73* | x | 0 | 0 | x | 0
C[C@@H]1CN([C@@H](C)CO)C(=O)Cc2cc(NC(=O)Nc3cccc4ccccc34)ccc2O[C@H]1CN(C)Cc1ccc(C(F)(F)F)cc1 | 29[16.7 µM] | x | -8 | -1 | x | u | x
COC(=O)C[C@H]1CC[C@@H]2[C@@H](COc3ccc(NC(=O)Nc4cccc(C)c4)cc3C(=O)N2C)O1 | 28[16.7 µM] | x | -9 | -2 | x | 12 | x
CC(C)NC(=O)N(C)C[C@H]1Oc2ncc(C3=CCCCC3)cc2C(=O)N([C@H](C)CO)C[C@H]1C | 4[16.7 µM] | x | 2 | 3 | x | 3 | x
Cc1cc(C)cc(NC(=O)CSc2nc(N)c(NC(=O)c3cccs3)c(=O)[nH]2)c1 | -7 | 31* | -4 | 4 | -1 | 8 | 6
O=C(Nc1cc(Br)ccc1O)c1cc(-c2cccs2)on1 | -16 | 49* | 41 | 1 | -3 | -39 | -4
Cc1ccc(NC(=O)[C@@H]2CCCN2S(=O)(=O)c2ccccc2F)cc1S(=O)(=O)N1CCOCC1 | 28 | 0 | -15 | x | -2 | 0 | x
COc1ccc(C(=O)Nc2nnc(S(=O)(=O)N(C)Cc3ccc(F)cc3)s2)cc1OC | -3 | 23* | -2 | 2 | 0 | -8 | 5
O=C(Nc1ccc(Cl)c(Cl)c1)c1ccc(Cl)c(Cl)c1 | -22 | 33* | -5 | -1 | 2 | -90 | 2
COc1nc(-c2ccc(Cl)cc2)ccc1-c1noc(-c2ccco2)n1 | -11 | 30* | 66* | -1 | -1 | -21 | 0
O=C(NC(NC(=S)Nc1c(Cl)cccc1Cl)C(Cl)(Cl)Cl)OCc1ccccc1 (stereo not given) | 11 | 16* | 14 | x | -1 | 0 | 6
CC(=O)Nc1ccc(NC(=O)c2ccc(-c3ccc([N+](=O)[O-])cc3)o2)cc1 | 18 | 29* | -6 | -1 | 0 | -11 | 4
COc1ccc(/C=C2/SC(=S)N(CCCC(=O)Nc3ccc(O)cc3)C2=O)cc1OC | x | -3 | 3 | -1 | -1 | x | x
C[C@@H]1CCCCO[C@H](CN(C)Cc2ccc(Cl)c(Cl)c2)[C@@H](C)CN([C@H](C)CO)C(=O)c2cc(NS(=O)(=O)c3ccc(Cl)cc3)ccc2O1 | -12[16.7 µM] | x | 12 | -1 | x | 28 | x
COc1ccc([Si](C)(C)[C@@H]2[C@@H](CCn3cc(CCO)nn3)O[C@]3(C(=O)N(Cc4ccc(N5CCOC5=O)cc4)c4ccccc43)[C@H]2C)cc1 | 22[16.7 µM] | x | x | 3 | x | x | x
Cc1cc(C)c2cc(CN(CCN3CCCC3)C(=O)Nc3ccc(F)cc3)c(=O)[nH]c2c1 | x | 31* | x | -1 | -1 | x | -8
CC(C)NC(=O)N(C)C[C@H]1Oc2ccc(NC(=O)CCN3CCOCC3)cc2C(=O)N([C@@H](C)CO)C[C@@H]1C | -6[16.7 µM] | x | 10 | 2 | x | -19 | x

High-throughput results (PubChem BioAssay)
